According to ChEMBL document CHEMBL1138779, “Antitumor agents. 234. Design, synthesis, and biological evaluation of novel 4beta-[(4' '-benzamido)-amino]-4'-o-demethyl-epipodophyllotoxin derivatives” (2004):
Values after ≈ are worked out from the molar mass of the structure shown. Values joined by “and” are separate entries in the source; they are usually repeats but may differ in a detail not shown here. Equal entries are not always repeated. Active and inactive are the calls of the source. No cut-off for these calls is given here.

Experiments:
KB [1] = test: Dose required to cause reduction in human nasopharyngeal KB cancer cells after 3 days incubation; assay type: functional; details: 72 h, read-out: ED50 (the source's name)
Summary of the method: (§1)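 Cells grown at 37 °C, humidified 5% CO2, in RPMI-1640 with 25 mM HEPES, […], 10% (v/v) FBS and 100 µg/mL kanamycin. Drug exposure for 3 days. ED50 (concentration giving 50% reduction in cell number) interpolated from dose–response data. Triplicate tests, variation no more than 5%; independent ED50 determinations varied no more than 30%.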

PC-3 = test: Dose required for reduction in human prostate PC-3 cancer cells after 3 days incubation; assay type: functional; details: PC-3, 72 h, read-out: ED50 (the source's name); summary of the method: as §1
KB [2] = test: Ratio of ED50 for KB-7d cells to that of KB cells; assay type: functional, Homo sapiens
Summary of the method: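 Relative resistance (fold) taken as ED50 against KB-7d divided by ED50 against KB. Both values come from 3-day drug exposure, with ED50 interpolated from dose–response data as the concentration reducing cell number by 50%.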

KB [3] = test: Dose required for reduction in vincristine resistant human nasopharyngeal KB-VIN cancer cells after 3 days incubation; assay type: functional; details: 72 h, read-out: ED50 (the source's name); summary of the method: as §1
A549 = test: Dose required for reduction in human lung A549 cancer cells after 3 days incubation; assay type: functional; details: A549, 72 h, read-out: ED50 (the source's name); summary of the method: as §1
1A9/ptx-10 = test: Dose required for reduction in paclitaxel resistant human ovarian 1A9-PTX10 cancer cells after 3 days incubation; assay type: functional; details: 1A9/ptx-10, 72 h, read-out: ED50 (the source's name); summary of the method: as §1
1A9 = test: Dose required to cause reduction in human ovarian 1A9 cancer cells after 3 days incubation; assay type: functional; details: 1A9, 72 h, read-out: ED50 (the source's name); summary of the method: as §1
HCT-8 = test: Dose required for reduction in human ileocecal HCT-8 cancer cells after 3 day incubation; assay type: functional; details: HCT-8, 72 h, read-out: ED50 (the source's name); summary of the method: as §1
CAKI-1 [4] = test: Dose required for reduction in human renal CAKI-1 cancer cells after 3 days incubation; assay type: functional; details: CAKI-1, 72 h, read-out: ED50 (the source's name); summary of the method: as §1
KB [5] = test: Dose required for reduction in etoposide resistant human nasopharyngeal KB-7d cancer cells after 3 days incubation; assay type: functional; details: 72 h, read-out: ED50 (the source's name); summary of the method: as §1
[6] = target: T1, DNA topoisomerase II (Homo sapiens) (UniProt P11388+Q02880); test: Percentage of protein-linked DNA breaks in KB cells by [3H]thymidine incorporation; assay type: functional, cell-based; set-up: concentration or dose not given beside the values
Summary of the method: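 KB cells labelled overnight with 0.5 µCi/mL [methyl-3H]thymidine ([…]), chased 2 h, then treated in duplicate with compound at 10 µg/mL for 1 h. Protein-associated DNA breaks measured as potassium–SDS precipitable radioactivity. Values expressed relative to VP-16 control set at 100%.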

KB [7] = test: Dose required to cause reduction in human nasopharyngeal KB-7d cancer cells after 3 days incubation; assay type: functional; details: 72 h, read-out: ED50 (the source's name); summary of the method: as §1
[8] = target: T1, DNA topoisomerase II (Homo sapiens); test: Percentage of protein-linked DNA breaks in KB cells by [3H]thymidine incorporation at 5 ug/mL; assay type: functional, cell-based
Summary of the method: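 [3H]thymidine-prelabelled KB cells (0.5 µCi/mL, overnight, 2 h chase) treated in duplicate with compound at 5 µg/mL for 1 h. Protein-linked DNA breaks read as potassium–SDS precipitable radioactivity, given as percent of the VP-16 control set at 100%.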

U-87 MG = test: Dose required for reduction in human glioblastoma U-87-MG cancer cells after 3 days incubation; assay type: functional, U-87MG ATCC; details: 72 h, read-out: ED50 (the source's name); summary of the method: as §1
MCF7 = test: Dose required for reduction in human breast MCF-7 cancer cells after 3 day incubation; assay type: functional; details: MCF7, 72 h, read-out: ED50 (the source's name); summary of the method: as §1
KB [9] = test: Dose required for reduction in camptothecin resistant human nasopharyngeal KB cancer cells after 3 days incubation; assay type: functional; details: 72 h, read-out: ED50 (the source's name); summary of the method: as §1
KB [10] = test: Dose required for reduction in human nasopharyngeal KB-7d cancer cells after 3 days incubation; assay type: functional; details: 72 h, read-out: ED50 (the source's name); summary of the method: as §1
CAKI-1 [11] = test: Dose required for reduction in human renal CAKI-1 cancer cells after 3 days incubation; NA = not applicable; assay type: functional, cell-based; summary of the method: as §1

Structure (SMILES) | EC50 (KB [1]) | EC50 (PC-3) | Relative resistance (KB [2]) | EC50 (KB [3]) | EC50 (A549) | EC50 (1A9/ptx-10) | EC50 (1A9) | EC50 (HCT-8) | EC50 (CAKI-1 [4]) | EC50 (KB [5]) | Activity [6] | EC50 (KB [7]) | Activity [8] | EC50 (U-87 MG) | EC50 (MCF7) | EC50 (KB [9]) | EC50 (KB [10]) | ED50 (CAKI-1 [11])
COc1cc([C@@H]2c3cc4c(cc3[C@@H](O[C@@H]3O[C@@H]5CO[C@@H](C)O[C@H]5[C@H](O)[C@H]3O)[C@H]3COC(=O)[C@H]23)OCO4)cc(OC)c1O [ETOPOSIDE] | 0.5 µg/mL and 300 nM | > 100 µM | >20 | > 100 µM | 10.6 µM | > 5 µM | 0.15 µM | 62.9 µM | > 100 µM | 17.2 µM | 100% | > 10 µg/mL | 100% | 73.6 µM | 62.2 µM | 7 µM |  | 
COc1cc([C@@H]2c3cc4c(cc3[C@@H](Nc3ccc([N+](=O)[O-])cc3)[C@H]3COC(=O)[C@H]23)OCO4)cc(OC)c1O | 0.2 µg/mL |  | 10 |  |  |  |  |  |  |  | 244% |  | 218% |  |  |  | 2 µg/mL (≈ 3.84 µM) | 
COc1cc([C@@H]2c3cc4c(cc3[C@@H](Nc3ccc(C(=O)NCC(=O)OCc5ccccc5)cc3)[C@H]3COC(=O)[C@H]23)OCO4)cc(OC)c1O | 0.5 µg/mL and 860 nM | > 100 µM | 0.6 | 38.9 µM | 0.61 µM | 0.78 µM | 0.12 µM | 3.5 µM | > 100 µM | 2.6 µM | 178% |  |  | 16.9 µM | 2.3 µM | 1.3 µM | 0.3 µg/mL (≈ 0.45 µM) | 
COC(=O)[C@H](Cc1ccc(O)cc1)NC(=O)c1ccc(N[C@@H]2c3cc4c(cc3[C@@H](c3cc(OC)c(O)c(OC)c3)[C@H]3C(=O)OC[C@@H]32)OCO4)cc1 | 1.9 µg/mL |  | 2.6 |  |  |  |  |  |  |  | 76% |  |  |  |  |  | 5 µg/mL (≈ 7.18 µM) | 
COc1cc([C@@H]2c3cc4c(cc3[C@@H](Nc3ccc(NC(=O)[C@@H](Cc5ccc(O)cc5)NC(=O)OCc5ccccc5)cc3)[C@H]3COC(=O)[C@H]23)OCO4)cc(OC)c1O | 0.49 µM | > 100 µM |  | > 100 µM | 0.77 µM | 0.92 µM | 0.0086 µM | > 100 µM |  |  |  |  |  | > 100 µM | 1.9 µM |  |  | inactive
COC(=O)[C@H](Cc1ccccc1)NC(=O)c1ccc(N[C@@H]2c3cc4c(cc3[C@@H](c3cc(OC)c(O)c(OC)c3)[C@H]3C(=O)OC[C@@H]32)OCO4)cc1 | 0.55 µg/mL and 1.4 µM | > 100 µM | 1.8 | 4.2 µM | 1.2 µM | 1.7 µM | 0.36 µM | 3.8 µM | > 100 µM | 1.7 µM | 226% |  |  | 87.1 µM | 9.6 µM | 3.7 µM | 1 µg/mL (≈ 1.47 µM) | 
COc1cc([C@@H]2c3cc4c(cc3[C@@H](NC(=O)[C@H](Cc3ccc(O)cc3)NC(=O)OCc3ccccc3)[C@H]3COC(=O)[C@H]23)OCO4)cc(OC)c1O | 3.9 µM | 94.8 µM |  | > 100 µM | 15.9 µM | 5 µM | 0.94 µM | 77.7 µM | > 100 µM | 11.9 µM |  |  |  | 100 µM | 17.4 µM | 9 µM |  | 
COc1cc([C@@H]2c3cc4c(cc3[C@@H](Nc3ccc(C(=O)N[C@@H](C)C(=O)OCc5ccccc5)cc3)[C@H]3COC(=O)[C@H]23)OCO4)cc(OC)c1O | 0.5 µg/mL and 900 nM | 3.8 µM | 0.5 | 10.4 µM | 0.7 µM | 0.2 µM | 0.05 µM | 2.4 µM | > 100 µM | 1.4 µM | 210% |  |  | 8 µM | 1.6 µM | 1.7 µM | 0.25 µg/mL (≈ 0.367 µM) | 
COC(=O)[C@@H](Cc1c[nH]c2ccccc12)NC(=O)c1ccc(N[C@@H]2c3cc4c(cc3[C@@H](c3cc(OC)c(O)c(OC)c3)[C@H]3C(=O)OC[C@@H]32)OCO4)cc1 | 0.06 µg/mL and 440 nM | > 100 µM | 6.2 | 54.9 µM | 0.63 µM | 0.35 µM | 0.02 µM | 3.4 µM | > 100 µM | 3.5 µM | 121% |  |  | 94.3 µM | 3.6 µM | 0.28 µM | 0.4 µg/mL (≈ 0.556 µM) | 
